Screens (PubChem BioAssay)
MEKK2 WT-MEK5: raises or lowers MEK5 binding to wildtype human MEKK2 PB1 domain. Q9Y2U5. 1.1% of 290,000 active. bead flow cytometry, Alexa488-MEK5 binding to MEKK2 WT; actives lie on both sides. binding response (% of control), % at 10 µM; in the data active = binding response below about 67% or above about 130%
Apaf-1 inh: blocks human Apaf-1 apoptosome activity | O14727 | reconstituted apoptosome caspase-3 activity, DEVD-Rh110 fluorescence | inhibition, % at 20 µM | 0.71% of 330,000 active | AID 489030; active = inhibition of at least 40% at 20 µM
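Assay system: Apoptosome proteins | Medium: pH 7.5 Hepes buffer with CHAPS, BSA, DTT | Also added: Cytochrome c and DEVD-Rh110 substrate | Times: 30 min plus 50 min, RT | Detection: Rhodamine 110 fluorescence at Ex 480/Em 540 nm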
MEKK2 mut-MEK5: signal of MEK5 binding to mutant human MEKK2 PB1 domain; AID 1530; bead flow cytometry, Alexa488-MEK5 binding to MEKK2 mutant; percent response, % at 10 µM; 0.35% of 290,000 active; in the data active = percent response above about 24%, passing the limit was not always enough
MEKK3 PB1 HTS: raises or lowers MEK5 binding to the human MEKK3 PB1 domain; AID 1529; Q99759; binding response (% of control), % at 10 µM; 1.4% of 290,000 active; bead-based flow cytometry, Alexa488-MEK5 binding to MEKK3; actives lie on both sides; 0 = blocked by unlabeled MEK5, 100 = vehicle;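 active = binding response more than 3 SD above or below the average of its plate-row segment, actives on both sides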;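 note: Alexa488 bead fluorescence after subtracting the streptavidin-only scavenger bead signal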
UBC13 inh: human UBC13 polyubiquitination inhibition; P61088; UBC13 polyubiquitin chain formation, TR-FRET; inhibition, % at 20 µM; 0.47% of 330,000 active; AID 485273; in the data active = inhibition above about 45%, passing the limit was not always enough
Target sequence (P61088 whole entry, looked up): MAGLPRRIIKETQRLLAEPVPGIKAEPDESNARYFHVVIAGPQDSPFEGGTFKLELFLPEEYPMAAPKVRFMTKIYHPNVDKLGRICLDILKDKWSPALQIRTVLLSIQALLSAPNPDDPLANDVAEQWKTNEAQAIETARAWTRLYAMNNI
MEKK2wt confirm: raises or lowers MEK5 binding to wildtype human MEKK2, retest. bead flow cytometry, Alexa488-MEK5 binding to MEKK2 WT; actives lie on both sides. binding response (% of control), % at 10 µM. shares compounds with MEKK3 PB1 HTS. 2.4% of 5,900 active; in the data active = binding response below about 16% or above about 210%; inactive = in between
MEKK2mut-MEK5: signal of MEK5 binding to mutant human MEKK2, retest; bead flow cytometry, Alexa488-MEK5 binding to MEKK2 mutant; shares compounds with MEKK3 PB1 HTS; 2% of 5,900 active; percent response, % at 10 µM; in the data active = percent response mostly above about 71%, no sharp cut-off; inactive = mostly below about 38%;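 note: higher means compound restores mutant binding toward wildtype level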
MEKK3-MEK5 inh: confirmation of inhibitors of MEK5 binding to human MEKK3. shares compounds with MEKK3 PB1 HTS. bead flow cytometry, Alexa488-MEK5 binding to MEKK3; hits give low values. binding response (% of control), % at 10 µM. 1.8% of 5,900 active. AID 1894;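 active = binding response below 72% of control, or above a set upper limit, though filed actives all read lower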;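 note: lower values mean stronger disruption of MEK5 binding to MEKK3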
Hits are given with their value; . = inactive; / = no result shown; ! = a repeat was not active; [ ] = remark or other dose. Shown are actives, neighbours in structure and some others; about 2.9% of the full set was active somewhere.

SMILES	MEKK2 WT-MEK5	Apaf-1 inh	MEKK2 mut-MEK5	MEKK3 PB1 HTS	UBC13 inh	MEKK2wt confirm	MEKK2mut-MEK5	MEKK3-MEK5 inh
Cc1c(C(=O)Nc2ccc(-c3nnc4n3CCCCC4)cc2)oc2ccc(Br)cc12	1.0[inhibitor]	.	.	.	.	.	.	.
NS(=O)(=O)c1ccc(CCNCc2ccccc2OCc2ccc(Cl)cc2)cc1	145	.	.	.	.	.	.	.
COc1ccccc1N(CC(=O)NCC1CCCO1)C(=O)CNS(=O)(=O)c1ccccc1 (centres undefined)	.	.	.	135	.	.	.	.
COc1ccc(C(=O)Nc2ccc(NC(=O)c3cccs3)cc2)cc1Cl	.	.	.	130.0	.	.	.	.
CNCCCC12CCC(c3ccccc31)c1ccccc12	137.0!	.	.	.	.	.	.	.
CC(=O)Nc1ccc2c(c1)CN(c1cc(C)ccc1C)CO2	.	.	.	.	.	/	/	/
C/C(=N\NC(=S)NCc1ccccc1)c1ccc(C)o1	.	.	.	.	.	/	/	/
Cc1ccc(NC(=O)C2CCCN(c3ncnc4c3nc3n4CCCCC3)C2)cc1Cl (centres undefined)	.	.	.	.	.	/	/	/
COc1cnc(SCCC(F)=C(F)F)[nH]c1=O	.	.	.	.	.	/	/	/
COc1cccc(C2=NO[C@@H]3C(=O)N(Cc4ccccc4)C(=O)[C@H]23)c1OC	.	.	.	128.0	.	.	.	.
O=C(COC(=O)C1CCCCC1)Nc1ccc(N2CCCCC2)cc1	150	.	47	.	.	.	.	.
Cc1ccc(S(=O)(=O)c2nnn3c2nc(NC2CCN(Cc4ccccc4)CC2)c2ccccc23)cc1C	176.0	.	30.0	.	.	/	/	/
O=C(N/N=C/c1cccn1-c1cccc(C(=O)O)c1)Nc1ccccc1	.	.	.	.	.	/	/	/
Cn1c(=O)n(C)c2cc([N+](=O)[O-])c(N3CCN(CCO)CC3)cc21	.	.	.	.	.	/	/	/
O=C(CSc1nnc(COc2ccc(Cl)cc2)o1)NC1CC2CCC1C2 (centres undefined)	.	.	.	.	.	/	/	/
Cc1cc(-c2ccc(N=Nc3c(S(=O)(=O)O)cc4cc(S(=O)(=O)O)cc(N)c4c3O)c(C)c2)ccc1N=Nc1c(S(=O)(=O)O)cc2cc(S(=O)(=O)O)cc(N)c2c1O	/	98.3	/	/	.	/	/	/
O=C(CNC1CCCCCC1)Nc1ccc(N2CCCC2)cc1	/	.	/	/	.	/	/	/
CCOC(=O)C1=C(C)N=c2s/c(=C/c3ccc(OCC(=O)O)c(OC)c3)c(=O)n2C1c1ccc(Cl)cc1 (centres undefined)	/	.	/	/	.	/	/	/
CCCCn1cc(C(C)(C)C)c(C#N)c1NC(C)=O	52.0[inhibitor]	.	.	46.0[inhibitor]	.	.	.	.
CN(C)CCCN(C(=O)c1ccc(S(=O)(=O)N(C)C)cc1)c1nc2ccc(F)cc2s1	.	.	.	.	.	/	/	/
CCN(Cc1ccccc1)C(=O)CCS(=O)(=O)c1cc2c(cc1Cl)NC(=O)CO2	.	.	.	.	.	/	/	/
CC(=O)c1cccc(CN2CCC(C(=O)Nc3ccc(Oc4cccnc4)cc3)CC2)c1	.	.	.	.	.	/	/	/
C/C(=N/NC(=O)c1ccncc1)c1cc2ccc(O)cc2oc1=O	156	.	.	.	.	.	.	.
CCN(C(=O)CSc1ncccc1C(=O)Oc1cccc([N+](=O)[O-])c1)c1cccc(C)c1	.	.	.	138.0	.	.	.	.
CCN(CC)c1nc(OCCNC(=O)Nc2ccccc2)nc(N(CC)CC)n1	.	.	24.0	.	.	.	.	.
O=c1c(-c2ccc3c(c2)OCCO3)coc2cc(OC3OC(CO)C(O)C(O)C3O)ccc12 (centres undefined)	46[inhibitor]	.	.	44[inhibitor]	.	.	.	.
